Measured values from ChEMBL document CHEMBL1152649, “Synthesis, cytotoxicity and human telomerase inhibition activities of a series of 1,2-heteroannelated anthraquinones and anthra[1,2-d]imidazole-6,11-dione homologues” (2009).
The source made the active and inactive calls. No cut-off for these calls is given here.

Columns and labels:
[1] = Cytotoxicity against human H1299 cells at 1 uM after 48 hrs by MTT assay; type: functional; settings: NCI-H1299, 48 h
Summary of the method: (§1)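 H1299 non-small cell lung cancer cells were grown in RPMI 1640 with 10% FBS, penicillin and streptomycin at 37 °C under 5% CO2. About 2 × 10³ cells per well were seeded and left 24 h. Compounds were dissolved fresh in DMSO, diluted into complete medium and applied for 48 h. MTT was then added for 4 h at 37 °C, followed by lysis buffer (20% SDS, 50% DMF) for 16 h, and absorbance was read at 550 nm.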

[2] = Cytotoxicity against human H1299 cells at 10 uM after 48 hrs by MTT assay; type: functional; settings: NCI-H1299, 48 h; summary of the method: as §1
[3] = Cytotoxicity against human H1299 cells at 100 uM after 48 hrs by MTT assay; type: functional; settings: NCI-H1299, 48 h; summary of the method: as §1
[4] = target: Telomerase reverse transcriptase (Homo sapiens) (UniProt O14746); assay: Inhibition of telomerase in human H1299 cells up to 100 uM by TRAP assay; type: cell-based
Summary of the method: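 PCR-based telomeric repeat amplification protocol (TRAP). The telomerase source was total lysate of H1299 lung cancer cells, with protein measured against BSA standards. Controls were extract without inhibitor and RNase A-treated extract.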

[5] = target: Telomerase reverse transcriptase (Homo sapiens) (UniProt O14746); assay: Inhibition of TERT in human H1299 cells assessed as residual transcriptional activity at 1 uM after 24 hrs by SEAP reporter gene assay; values are per cent of control
[6] = target: Telomerase reverse transcriptase (Homo sapiens) (UniProt O14746); assay: Inhibition of TERT in human H1299 cells assessed as residual transcriptional activity at 10 uM after 24 hrs by SEAP reporter gene assay; values are per cent of control
[7] = target: Telomerase reverse transcriptase (Homo sapiens) (UniProt O14746); assay: Inhibition of TERT in human H1299 cells assessed as residual transcriptional activity at 100 uM after 24 hrs by SEAP reporter gene assay; values are per cent of control

Chain of Telomerase reverse transcriptase (Homo sapiens) (O14746 whole entry): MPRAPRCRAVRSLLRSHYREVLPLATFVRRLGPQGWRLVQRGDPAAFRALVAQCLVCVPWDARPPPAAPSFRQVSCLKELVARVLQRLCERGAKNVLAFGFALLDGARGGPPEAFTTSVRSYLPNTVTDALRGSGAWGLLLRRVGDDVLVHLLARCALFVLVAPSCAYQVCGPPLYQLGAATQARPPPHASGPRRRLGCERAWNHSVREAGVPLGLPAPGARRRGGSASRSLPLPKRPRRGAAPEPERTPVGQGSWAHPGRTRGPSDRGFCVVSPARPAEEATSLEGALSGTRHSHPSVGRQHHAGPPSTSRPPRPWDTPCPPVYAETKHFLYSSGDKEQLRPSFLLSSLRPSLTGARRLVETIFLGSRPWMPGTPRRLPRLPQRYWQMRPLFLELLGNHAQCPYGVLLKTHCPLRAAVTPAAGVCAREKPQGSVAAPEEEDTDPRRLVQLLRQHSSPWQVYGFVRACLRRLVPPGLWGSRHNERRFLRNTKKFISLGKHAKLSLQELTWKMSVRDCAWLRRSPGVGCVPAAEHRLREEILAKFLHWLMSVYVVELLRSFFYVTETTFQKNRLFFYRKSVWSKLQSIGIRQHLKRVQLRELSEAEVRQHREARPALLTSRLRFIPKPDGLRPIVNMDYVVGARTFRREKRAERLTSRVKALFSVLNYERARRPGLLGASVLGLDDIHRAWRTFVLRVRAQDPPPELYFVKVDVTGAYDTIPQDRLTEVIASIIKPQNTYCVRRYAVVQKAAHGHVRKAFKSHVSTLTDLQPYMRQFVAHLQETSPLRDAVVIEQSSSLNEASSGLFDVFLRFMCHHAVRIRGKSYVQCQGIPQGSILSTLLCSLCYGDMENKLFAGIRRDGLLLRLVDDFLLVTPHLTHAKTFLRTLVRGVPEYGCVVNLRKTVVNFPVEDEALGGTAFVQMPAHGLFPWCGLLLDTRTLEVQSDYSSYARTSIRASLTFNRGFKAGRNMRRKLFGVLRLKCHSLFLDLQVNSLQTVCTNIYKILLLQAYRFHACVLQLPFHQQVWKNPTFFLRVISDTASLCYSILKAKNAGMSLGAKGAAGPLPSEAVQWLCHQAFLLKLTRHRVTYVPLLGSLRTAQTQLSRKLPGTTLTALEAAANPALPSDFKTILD

| SMILES | viability at 1 µM [1] [%] | viability at 10 µM [2] [%] | viability at 100 µM [3] [%] | inhibition [4] | residual activity [5] [%] | residual activity [6] [%] | residual activity [7] [%] |
| --- | --- | --- | --- | --- | --- | --- | --- |
| CC(C)(C)c1nc2ccc3c(c2[nH]1)C(=O)c1ccccc1C3=O | 83 | 81 | 56 | inactive | 88 | 87 | 29 |
| O=C1c2ccccc2C(=O)c2c1ccc1nc(-c3ccc([N+](=O)[O-])cc3)[nH]c21 | 84 | 52 | 33 | inactive | 85 | 62 | 6 |
| Cc1nc2ccc3c(c2[nH]1)C(=O)c1ccccc1C3=O | 64 | 44 | 33 | inactive | 101 | 82 | 19 |
| CC/C=C/c1nc2ccc3c(c2[nH]1)C(=O)c1ccccc1C3=O | 69 | 48 | 14 | inactive | 63 | 34 | 13 |
| CCCCCCCc1nc2ccc3c(c2[nH]1)C(=O)c1ccccc1C3=O | 85 | 69 | 40 | inactive | 89 | 88 | 32 |
| CCCCc1nc2ccc3c(c2[nH]1)C(=O)c1ccccc1C3=O | 85 | 70 | 20 | inactive | 91 | 84 | 36 |
| O=C1c2ccccc2C(=O)c2c1ccc1[nH]c(=S)[nH]c21 | 101 | 99 | 54 | inactive | 97 | 100 | 31 |
| COc1ccc(OC)c(-c2nc3ccc4c(c3[nH]2)C(=O)c2ccccc2C4=O)c1 | 91 | 39 | 13 | inactive | 77 | 76 | 41 |
| CC(C)c1nc2ccc3c(c2[nH]1)C(=O)c1ccccc1C3=O | 95 | 73 | 34 | inactive | 83 | 76 | 13 |
| O=C1c2ccccc2C(=O)c2c1ccc1nc(CCl)[nH]c21 | 80 | 79 | 26 | inactive | 94 | 81 | 5 |
| CC1(c2ccccc2)Nc2ccc3c(c2N1)C(=O)c1ccccc1C3=O (stereo unspecified) | 99 | 99 | 29 | inactive | 99 | 97 | 29 |
| Cc1nc2ccc3c(c2nc1C)C(=O)c1ccccc1C3=O | 78 | 69 | 25 | inactive | 95 | 88 | 26 |
| CCC(C)c1nc2ccc3c(c2[nH]1)C(=O)c1ccccc1C3=O (stereo unspecified) | 77 | 83 | 43 | inactive | 67 | 58 | 11 |
